Test results reported in ChEMBL document CHEMBL2396513, “Falcipain-2 inhibition by suramin and suramin analogues” (Bioorg Med Chem, 2013).
Calls of active or inactive are those of the source. The rule behind the calls is not given here.

What was measured:
[1] = Inhibition of Plasmodium falciparum falcipain-2 peptidolytic activity using Z-Phe-Arg-AMC as substrate measured over 30 mins by spectrofluorimetric analysis
Method in brief: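 Recombinant falcipain-2 at 20 nM in 100 mM sodium acetate, 10 mM DTT, 10% glycerol, pH 5.5, with 50 µM Z-Phe-Arg-AMC and varying inhibitor concentrations. AMC release followed continuously (ex 355/em 460 nm) over 30 min at 23 ± 2 °C. IC50 from percent activity versus inhibitor concentration fitted to four-parameter logistic; at least three independent experiments.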

[2] = tested on: Plasmodium falciparum; experiment: Binding affinity to Plasmodium falciparum falcipain-2 at 1:1 compound to protein molar ratio by isothermal titration assay
Method in brief: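 Recombinant mature falcipain-2 domain (241 aa, E. coli-expressed, Ni-column purified, refolded), 5 µM in 100 mM sodium acetate pH 5.5, 5% glycerol, 10 mM DTT; suramin added stepwise from stock in same buffer. Intrinsic tryptophan fluorescence read at ex 295/em 340 nm; maximum dilution 10%, with fluorescence and protein concentration corrected. Stoichiometry taken from inflection of first-derivative titration curve.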

[3] = tested on: Plasmodium falciparum; experiment: Inhibition of Plasmodium falciparum falcipain-2 hemoglobinase activity at 200 nM after 90 mins by Coomassie Blue R-250 staining-based densitometric analysis
Method in brief: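 Human hemoglobin 0.1 mg/ml digested by 20 nM recombinant falcipain-2 in 100 mM sodium acetate, 10 mM DTT, 10% glycerol, pH 5.5, with or without compound, 37 °C for 90 min. Quenched with denaturing SDS sample buffer, products run on 15% SDS-PAGE, Coomassie-stained, and remaining hemoglobin quantified by densitometry.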

SMILES	IC50 [1] [nM]	Activity [2]	inhibition [3]
CCc1ccc(C(=O)Nc2ccc(S(=O)(=O)O)c3cc(S(=O)(=O)O)cc(S(=O)(=O)O)c23)cc1NC(=O)c1cccc(NC(=O)Nc2cccc(C(=O)Nc3cc(C(=O)Nc4ccc(S(=O)(=O)O)c5cc(S(=O)(=O)O)cc(S(=O)(=O)O)c45)ccc3CC)c2)c1	80		
O=C(Nc1cccc(C(=O)Nc2ccc(S(=O)(=O)O)cc2S(=O)(=O)O)c1)Nc1cccc(C(=O)Nc2ccc(S(=O)(=O)O)cc2S(=O)(=O)O)c1	98		
CC(C)c1ccc(C(=O)Nc2ccc(S(=O)(=O)O)c3cc(S(=O)(=O)O)cc(S(=O)(=O)O)c23)cc1NC(=O)c1cccc(NC(=O)Nc2cccc(C(=O)Nc3cc(C(=O)Nc4ccc(S(=O)(=O)O)c5cc(S(=O)(=O)O)cc(S(=O)(=O)O)c45)ccc3C(C)C)c2)c1	111		
COc1ccc(C(=O)Nc2ccc(S(=O)(=O)O)c3cc(S(=O)(=O)O)cc(S(=O)(=O)O)c23)cc1NC(=O)c1cccc(NC(=O)Nc2cccc(C(=O)Nc3cc(C(=O)Nc4ccc(S(=O)(=O)O)c5cc(S(=O)(=O)O)cc(S(=O)(=O)O)c45)ccc3OC)c2)c1	67		
O=C(Nc1cccc(C(=O)Nc2cc(C(=O)Nc3ccc(S(=O)(=O)O)c4cc(S(=O)(=O)O)cc(S(=O)(=O)O)c34)ccc2Cl)c1)Nc1cccc(C(=O)Nc2cc(C(=O)Nc3ccc(S(=O)(=O)O)c4cc(S(=O)(=O)O)cc(S(=O)(=O)O)c34)ccc2Cl)c1	78		
COCc1ccc(C(=O)Nc2ccc(S(=O)(=O)O)c3cc(S(=O)(=O)O)cc(S(=O)(=O)O)c23)cc1NC(=O)c1cccc(NC(=O)Nc2cccc(C(=O)Nc3cc(C(=O)Nc4ccc(S(=O)(=O)O)c5cc(S(=O)(=O)O)cc(S(=O)(=O)O)c45)ccc3COC)c2)c1	60		
O=C(Nc1cccc(C(=O)Nc2cccc(C(=O)Nc3ccc(S(=O)(=O)O)c4cc(S(=O)(=O)O)cc(S(=O)(=O)O)c34)c2)c1)Nc1cccc(C(=O)Nc2cccc(C(=O)Nc3ccc(S(=O)(=O)O)c4cc(S(=O)(=O)O)cc(S(=O)(=O)O)c34)c2)c1	36		
O=C(Nc1cccc(C(=O)Nc2ccc(S(=O)(=O)O)c3cc(S(=O)(=O)O)cc(S(=O)(=O)O)c23)c1)Nc1cccc(C(=O)Nc2ccc(S(=O)(=O)O)c3cc(S(=O)(=O)O)cc(S(=O)(=O)O)c23)c1	167		
O=C(Nc1cccc(C(=O)Nc2cc(C(=O)Nc3ccc(S(=O)(=O)O)c4cc(S(=O)(=O)O)cc(S(=O)(=O)O)c34)ccc2F)c1)Nc1cccc(C(=O)Nc2cc(C(=O)Nc3ccc(S(=O)(=O)O)c4cc(S(=O)(=O)O)cc(S(=O)(=O)O)c34)ccc2F)c1	42		
CC1=CCC(C(=O)/N=C2\CC=C(S(=O)(=O)O)c3cc(S(=O)(=O)O)cc(S(=O)(=O)O)c32)=C/C1=N/C(=O)C1=CC=C/C(=N\C(=O)/N=C2\C=CC=C(C(=O)/N=C3/CC(C(=O)/N=C4\CC=C(S(=O)(=O)O)c5cc(S(=O)(=O)O)cc(S(=O)(=O)O)c54)=CC=C3C)C2)C1	95	Active	Active
O=C(Nc1cccc(C(=O)Nc2cc(C(=O)Nc3ccc(S(=O)(=O)O)c4cc(S(=O)(=O)O)cc(S(=O)(=O)O)c34)ccc2-c2ccccc2)c1)Nc1cccc(C(=O)Nc2cc(C(=O)Nc3ccc(S(=O)(=O)O)c4cc(S(=O)(=O)O)cc(S(=O)(=O)O)c34)ccc2-c2ccccc2)c1	62		
